Laboratory results: paper PMC2920133 (Biochemistry, 2010)
Positions count from the first letter of the chain named. Where two headings read alike, the source gives them in different places.

Experiments:
ArsD109-ArsA = ArsD109-ArsA (Escherichia coli, UniProt P08690+P46003, DEL110-120); test: Metalloid transfer assay on amylose column; type: biochemical; settings: 5 mM nucleotide
[1] = molecular target: ArsD109 V17W single-tryptophan derivative (Escherichia coli, UniProt P46003, V17W/W35Y/W97Y); type: binding; settings: for fluorescence quenching: high concentrations: 5 mM As(III) or 0.1 mM Sb(III) (Figure 2B)
ArsD109 C13G/T15W = molecular target: T1, ArsD109 C13G/T15W (Escherichia coli, UniProt P46003, C13G/T15W/W35Y/W97Y); test: Intrinsic tryptophan fluorescence quenching, As; type: binding
T1 sequence (P46003 1-109 C13G/T15W/W35Y/W97Y): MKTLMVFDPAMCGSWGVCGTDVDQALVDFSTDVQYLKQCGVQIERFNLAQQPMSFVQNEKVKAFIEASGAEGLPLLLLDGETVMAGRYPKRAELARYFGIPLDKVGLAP
In short: (§1)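 N-terminal His6 ArsD109 (W35/97Y, T15W, plus single Cys→Gly) expressed in BL21(DE3) with 0.3 mM IPTG for 3 h. Used at 1 μM in 50 mM MOPS-KOH pH 7.5 with 0.25 mM EDTA, room temperature. Sodium arsenite titrated. Quenching rate k_obs (ex 295 nm, em 345 nm) fitted per arsenite concentration; k_obs = k_off + k_on[As(III)], and Kd = k_off/k_on.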

ArsD109 C12G/T15W = molecular target: T2, ArsD109 C12G/T15W (Escherichia coli, UniProt P46003, C12G/T15W/W35Y/W97Y); test: Intrinsic tryptophan fluorescence quenching, As; type: binding
T2 sequence (P46003 1-109 C12G/T15W/W35Y/W97Y): T1 sequence (P46003 1-109 C13G/T15W/W35Y/W97Y) with C12G, G13C
In short: as §1

ArsD109 C18G/T15W = molecular target: T3, ArsD109 C18G/T15W (Escherichia coli, UniProt P46003, C18G/T15W/W35Y/W97Y); test: Intrinsic tryptophan fluorescence quenching, As; type: binding
T3 sequence (P46003 1-109 T15W/C18G/W35Y/W97Y): T1 sequence (P46003 1-109 C13G/T15W/W35Y/W97Y) with G13C, C18G
In short: as §1

[2] = system: single-tryptophan derivatives of ArsD109; type: binding, Escherichia coli; settings: 1 μM protein mixed with equimolar As(III), absence of added thiols
In short: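 Single-tryptophan ArsD109 (N-terminal His6, W35/97Y background carrying T15W or V17W), expressed in E. coli BL21(DE3). Protein at 1 μM in 50 mM MOPS-KOH pH 7.5 with 0.25 mM EDTA, room temperature, no thiol added. Sodium arsenite added from concentrated stock. Trp fluorescence (ex 295 nm, em 345 nm) followed over time and corrected for dilution.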

[3] = molecular target: ArsD109 T15W single-tryptophan derivative (Escherichia coli, UniProt P46003, T15W/W35Y/W97Y); test: Intrinsic tryptophan fluorescence quenching, metalloid binding to T15W; settings: for fluorescence quenching: high concentrations: 5 mM As(III) or 0.1 mM Sb(III) (Figure 2B)
ArsA ATPase = ArsA ATPase (Escherichia coli, UniProt P08690); test: Coupled ATPase assay, metalloid-stimulated ArsA activity; type: biochemical; settings: DMSA titration
[4] = thiolate of GS^−1; cited from earlier work
[5] = quenching of T15W fluorescence, retains Cys12 and Cys18
[6] = quenching of T15W fluorescence, retains Cys13 and Cys18
[7] = quenching of T15W fluorescence, retains Cys12 and Cys13
[8] = additive 5 mM, 50 μM sodium arsenite, pH 7.5

In the case of `Nc1ncnc2c1ncn2[C@@H]1O[C@H](COP(=O)(O)OP(=O)([O-])OP(=O)([O-])O)[C@@H](O)[C@H]1O.[Mg+2]` [MgATP], the “transfer of As(III) from MBP-ArsD109 to ArsA” value (from here on “transfer of As(III)”) (ArsD109-ArsA; 4 °C) is reported as “almost no As(III) eluted with ArsA” and the “transfer of As(III)” value (ArsD109-ArsA; room temperature) is reported as “nearly all of the As(III) eluted in the ArsA-containing fractions”.

For `O=[As][O-].[Na+]` [As(III), sodium arsenite], the “rate of fluorescence quenching at pH 9 relative to pH 7” value ([1]; 50 μM sodium arsenite, 1 μM V17W, absence of GSH) was ~ 10 fold, the “fluorescence change in the absence of GSH” value ([1]; 50 μM sodium arsenite, pH 7.5) was “decreased very slowly” and the fluorescence quenching [1] was “approximately 50%”. For the same molecule, the Kd ([1]; read-out: Kd (binding affinity), calculated from koff/kon) was 2 ± 1 µM, the Kd (ArsD109 C13G/T15W; calculated from koff/kon) was 68 ± 6 µM and the koff (ArsD109 C13G/T15W; [5]) was “(2.7 ±0.1) × 10^−3 s^−1”. The kon (ArsD109 C13G/T15W; [5]) was “(4 ±0.2) × 10^−5 s^−1 μM^−1”, the Kd (ArsD109 C12G/T15W; calculated from koff/kon) was 48 ± 3 µM and the koff (ArsD109 C12G/T15W; [6]) was “(2.4 ± 0.1) × 10^−3 s^−1”. For the same molecule, the kon (ArsD109 C12G/T15W; [6]) was “(5 ± 0.1) × 10^−5 s^−1 μM^−1”, the Kd (ArsD109 C18G/T15W; calculated from koff/kon) was 28 ± 3 µM and the koff (ArsD109 C18G/T15W; [7]) was “(1.4 ± 0.1) × 10^−3 s^−1”. For the same molecule, the kon (ArsD109 C18G/T15W; [7]) was “(5 ± 0.1) × 10^−5 s^−1 μM^−1”, the “time to attain a steady-state level of fluorescence” value [2] was “more than 2 h” and the koff ([3]; As(III) concentration dependence of fluorescence quenching, no added thiols) was “(3 ± 1) × 10^−4 s^−1”. The Kd ([3]; calculated from koff/kon) was 1.5 ± 0.5 µM and the fluorescence quenching [3] was “approximately 50%”.

With `Nc1ncnc2c1ncn2[C@@H]1O[C@H](CO[P@](=O)(O)O[P@](=O)(O)O[P@@](=O)(O)S)[C@@H](O)[C@H]1O` [MgATP-γ-S] the “transfer of As(III)” value (ArsD109-ArsA; room temperature) was “did not promote transfer”.

With `OCCS` [β-mercaptoethanol] the “effect of additive on rate of fluorescence quenching by As(III)” value (“effect of additive” below) [1, 8] was “increased the rate of quenching”.

For `O=C(O)[C@@H](S)[C@@H](S)C(=O)O` [DMSA, dimercaptosuccinic acid], the “effect on basal activity of ArsA” value (ArsA ATPase; 0.3 μM ArsA alone) was “did not affect” and the “effect on As(III)-stimulated rate of ArsA activity” value (ArsA ATPase; 0.3 μM ArsA, 0.5 mM sodium arsenite) was “inhibited”.

With `Nc1ncnc2c1ncn2[C@@H]1O[C@H](COP(=O)([O-])OP(=O)([O-])O)[C@@H](O)[C@H]1O.[Mg+2]` [MgADP] the “transfer of As(III)” value (ArsD109-ArsA; room temperature) was “As(III) eluted with MBP-ArsD109 and not with ArsA”.

For `N[C@@H](CS)C(=O)O` [L-cysteine], the “effect of additive” value [1, 8] was “increased the rate of quenching”.

With `O.O.O.O=C([O-])[C@H]([O-])[C@@H]([O-])C(=O)[O-].O=C([O-])[C@H]([O-])[C@@H]([O-])C(=O)[O-].[K+].[K+].[Sb+3].[Sb+3]` [Sb(III), potassium antimonyl tartrate] the “fluorescence quenching in the absence of added monothiols” value ([1]; 2.5 μM, pH 7.5) was “rapidly quenched fluorescence”, the fluorescence quenching [1] was “approximately 50%” and the fluorescence quenching [3] was “approximately 50%”.

For `N[C@@H](CCC(=O)N[C@@H](CS)C(=O)NCC(=O)O)C(=O)O` [GSH, reduced glutathione], the “acceleration of rate of As(III) fluorescence quenching” value ([1]; 5 mM GSH, 50 μM sodium arsenite, 1 μM V17W, pH 7.5) was 10 fold, the “rate of As(III) fluorescence quenching with additive” value ([1]; 5 mM GSH, 50 μM sodium arsenite, pH ≥8) was “too fast to measure accurately” and the “effect of additive” value ([1]; additive 0.2 mM, 50 μM sodium arsenite, pH 7.5) was “had little effect”. For the same molecule, the “effect of additive” value [1, 8] was “increased the rate substantially” and the pKa [4] was 8.7.

With `O=C(O)CCP(CCC(=O)O)CCC(=O)O` [TCEP, tris(2-carboxyethyl)phosphine] the “effect of additive” value [1, 8] was “did not increase the rate of quenching”.
